Experimental findings from ChEMBL document CHEMBL4118021, “Studies of TAK1-centered polypharmacology with novel covalent TAK1 inhibitors” (Bioorg Med Chem, 2017) are described below.

Assay [1] addresses T1, 80S Ribosome (Homo sapiens) (UniProt P08865+P42677+P62753+P15880+P23396+P61247+P62701+P22090+P46782+P62081+P62241+P46781+P46783+P62280+P25398+P62277+P62263+P62841+P62244+P62249+P08708+P62269+P39019+P60866+P63220+P62266+P62847+P62851+P62854+P62979+P62857+P62273+P62861+P39023+P36578+P46777+Q02878+P18124+P62424+P62917+P32969+P27635+P62906+P62913+P30050+P26373+P40429+P50914+P61313+P18621+Q07020+Q02543+P84098+P46778+P35268+P62829+P62750+P83731+P61254+P61353+P46776+P46779+P47914+P62888+P62899+P62910+P49207+P42766+P18077+Q9Y3U8+P83881+P61927+P61513+P63173+P62891+P62945+P05388+P05386). Nature of the assay: Binding affinity to RPS25 in human NCI-H23 cells at 1 uM by mass spectrometry based pull down assay. The format is cell-based.

Assay [2] concerns the target Actin-related protein 2 (Homo sapiens) (UniProt P61160). The experiment in a line: Binding affinity to ACTR2 in human NCI-H23 cells at 1 uM by mass spectrometry based pull down assay. The format is cell-based. Put shortly:
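NCI-H23 or NCI-H358 cells were grown and lysed. Lysates were incubated overnight at 4 °C with 1 μM biotinylated covalent probe or DMSO, then pulled down on streptavidin beads. Proteins were run on polyacrylamide gels and stained with Coomassie. Bands were excised, digested and identified by mass spectrometry.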

For assay [3], the target named is Glutathione S-transferase kappa 1 (Homo sapiens) (UniProt Q9Y2Q3). The experiment in a line: Binding affinity to GSTK1 in human NCI-H23 cells at 1 uM by mass spectrometry based pull down assay. It counts as cell-based.
Glutathione S-transferase kappa 1 (Homo sapiens), sequence (Q9Y2Q3 whole entry): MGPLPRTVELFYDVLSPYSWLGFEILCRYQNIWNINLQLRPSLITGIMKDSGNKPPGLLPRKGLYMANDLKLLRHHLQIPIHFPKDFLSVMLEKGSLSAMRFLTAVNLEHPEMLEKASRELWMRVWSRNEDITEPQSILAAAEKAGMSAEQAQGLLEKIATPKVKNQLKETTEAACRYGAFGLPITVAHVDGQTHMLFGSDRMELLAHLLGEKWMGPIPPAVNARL
In assay [4] the target is T2, Serine/threonine-protein kinase 4 (Homo sapiens) (UniProt Q13043).
T2 sequence (whole entry): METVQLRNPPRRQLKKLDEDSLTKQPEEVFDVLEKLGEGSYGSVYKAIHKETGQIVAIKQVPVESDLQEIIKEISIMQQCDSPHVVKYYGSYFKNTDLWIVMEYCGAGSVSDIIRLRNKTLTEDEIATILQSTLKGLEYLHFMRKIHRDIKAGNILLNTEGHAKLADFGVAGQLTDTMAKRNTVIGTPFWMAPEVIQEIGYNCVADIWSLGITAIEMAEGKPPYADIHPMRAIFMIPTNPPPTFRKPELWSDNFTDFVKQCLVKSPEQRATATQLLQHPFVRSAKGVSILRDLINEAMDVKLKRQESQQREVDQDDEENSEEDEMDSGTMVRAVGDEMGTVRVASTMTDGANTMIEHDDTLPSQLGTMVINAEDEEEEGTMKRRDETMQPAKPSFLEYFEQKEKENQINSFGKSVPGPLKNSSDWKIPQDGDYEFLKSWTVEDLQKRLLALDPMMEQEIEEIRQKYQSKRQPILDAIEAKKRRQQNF
The experiment in a line: Binding affinity to STK4 in human NCI-H23 cells at 1 uM by mass spectrometry based pull down assay. The format is cell-based.

Assay [5] deals with Acylamino-acid-releasing enzyme (Homo sapiens) (UniProt P13798). Nature of the assay: Binding affinity to APEH in human NCI-H23 cells at 1 uM by mass spectrometry based pull down assay. It counts as cell-based.
Acylamino-acid-releasing enzyme (Homo sapiens), sequence (P13798 whole entry): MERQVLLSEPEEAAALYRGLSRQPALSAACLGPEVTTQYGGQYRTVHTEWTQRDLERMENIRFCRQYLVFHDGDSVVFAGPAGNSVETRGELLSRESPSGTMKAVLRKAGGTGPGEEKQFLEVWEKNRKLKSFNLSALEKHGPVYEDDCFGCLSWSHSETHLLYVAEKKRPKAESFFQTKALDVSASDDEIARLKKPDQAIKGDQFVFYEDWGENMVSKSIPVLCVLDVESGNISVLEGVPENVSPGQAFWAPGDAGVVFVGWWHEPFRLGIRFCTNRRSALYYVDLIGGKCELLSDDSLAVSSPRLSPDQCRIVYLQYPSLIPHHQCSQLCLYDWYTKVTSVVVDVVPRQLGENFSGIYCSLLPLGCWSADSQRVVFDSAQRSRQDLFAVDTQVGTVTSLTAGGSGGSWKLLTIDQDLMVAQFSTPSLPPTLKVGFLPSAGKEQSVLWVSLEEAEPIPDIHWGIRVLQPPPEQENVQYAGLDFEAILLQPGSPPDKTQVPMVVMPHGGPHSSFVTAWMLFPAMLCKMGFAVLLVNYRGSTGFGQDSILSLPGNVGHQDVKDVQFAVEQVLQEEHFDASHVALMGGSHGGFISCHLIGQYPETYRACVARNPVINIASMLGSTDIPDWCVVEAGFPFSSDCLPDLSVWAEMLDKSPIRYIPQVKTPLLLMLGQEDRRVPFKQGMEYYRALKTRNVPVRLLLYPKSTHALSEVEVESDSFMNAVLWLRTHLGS
Assay [6] addresses Proteasome activator complex subunit 2 (Homo sapiens) (UniProt Q9UL46). Nature of the assay: Binding affinity to PSME2 in human NCI-H23 cells at 1 uM by mass spectrometry based pull down assay. The format is cell-based.
Assay [7] addresses T1, 80S Ribosome (Homo sapiens). Nature of the assay: Binding affinity to RPS10 in human NCI-H23 cells at 1 uM by mass spectrometry based pull down assay. It counts as cell-based.
The target of assay [8] is Trifunctional purine biosynthetic protein adenosine-3 (Homo sapiens) (UniProt P22102). Nature of the assay: Binding affinity to GART in human NCI-H23 cells at 1 uM by mass spectrometry based pull down assay. It counts as cell-based.
Trifunctional purine biosynthetic protein adenosine-3 (Homo sapiens), sequence (P22102 whole entry): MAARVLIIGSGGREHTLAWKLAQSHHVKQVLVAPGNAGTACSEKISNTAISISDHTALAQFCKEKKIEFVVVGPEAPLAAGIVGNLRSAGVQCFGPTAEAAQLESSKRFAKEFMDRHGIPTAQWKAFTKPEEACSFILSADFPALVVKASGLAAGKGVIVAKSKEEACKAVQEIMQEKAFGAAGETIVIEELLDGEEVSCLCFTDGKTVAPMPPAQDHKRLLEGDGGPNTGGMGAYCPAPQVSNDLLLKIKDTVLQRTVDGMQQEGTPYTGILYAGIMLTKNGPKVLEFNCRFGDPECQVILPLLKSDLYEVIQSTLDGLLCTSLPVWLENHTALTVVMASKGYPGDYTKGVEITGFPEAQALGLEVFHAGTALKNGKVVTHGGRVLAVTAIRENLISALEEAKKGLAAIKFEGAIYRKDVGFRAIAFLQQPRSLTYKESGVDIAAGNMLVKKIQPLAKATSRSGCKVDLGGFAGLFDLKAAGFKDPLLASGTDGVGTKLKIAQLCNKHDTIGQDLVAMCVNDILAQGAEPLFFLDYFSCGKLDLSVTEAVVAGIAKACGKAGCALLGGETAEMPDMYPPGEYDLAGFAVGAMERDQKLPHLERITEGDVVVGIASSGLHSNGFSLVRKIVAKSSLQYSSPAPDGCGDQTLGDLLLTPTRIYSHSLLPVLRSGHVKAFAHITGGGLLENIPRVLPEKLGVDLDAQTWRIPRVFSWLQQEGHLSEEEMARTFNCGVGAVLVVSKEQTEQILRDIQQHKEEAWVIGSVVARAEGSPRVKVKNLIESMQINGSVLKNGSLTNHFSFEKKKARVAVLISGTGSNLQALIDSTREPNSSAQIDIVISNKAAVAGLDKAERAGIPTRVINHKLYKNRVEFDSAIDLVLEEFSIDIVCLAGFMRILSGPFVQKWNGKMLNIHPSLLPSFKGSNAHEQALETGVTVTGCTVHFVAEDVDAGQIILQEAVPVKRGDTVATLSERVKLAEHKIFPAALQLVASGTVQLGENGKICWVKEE
In assay [9] the target is T1, 80S Ribosome (Homo sapiens). Nature of the assay: Binding affinity to RPS12 in human NCI-H358 cells at 1 uM by mass spectrometry based pull down assay. The format is cell-based.
Assay [10] has as its target Protein disulfide-isomerase A4 (Homo sapiens) (UniProt P13667). Nature of the assay: Binding affinity to PDIA4 in human NCI-H358 cells at 1 uM by mass spectrometry based pull down assay. It counts as cell-based.
For assay [11], the target named is T3, Dual specificity mitogen-activated protein kinase kinase 7 (Homo sapiens) (UniProt O14733).
T3 sequence (whole entry): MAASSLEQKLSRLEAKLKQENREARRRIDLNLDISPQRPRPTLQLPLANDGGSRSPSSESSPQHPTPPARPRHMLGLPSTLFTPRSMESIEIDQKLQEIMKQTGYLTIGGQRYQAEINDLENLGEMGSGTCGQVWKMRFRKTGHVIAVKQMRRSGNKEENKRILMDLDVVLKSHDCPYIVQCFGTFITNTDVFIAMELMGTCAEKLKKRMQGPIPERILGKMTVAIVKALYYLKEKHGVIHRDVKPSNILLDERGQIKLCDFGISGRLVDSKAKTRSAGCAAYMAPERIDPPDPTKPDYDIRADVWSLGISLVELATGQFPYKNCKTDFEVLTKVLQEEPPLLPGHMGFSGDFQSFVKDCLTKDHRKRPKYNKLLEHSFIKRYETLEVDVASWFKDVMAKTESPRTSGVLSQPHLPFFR
The experiment in a line: Binding affinity to MAP2K7 in human NCI-H358 cells at 1 uM by mass spectrometry based pull down assay. The format is cell-based.

For assay [12], the target named is Serine/threonine-protein kinase Nek8 (Homo sapiens) (UniProt Q86SG6). The experiment in a line: Inhibition of NEK8 in human SKCO1 cells at 1 uM after 4 hrs using biotin labeled DLKTQNILLDK probe by mass-spectrometric analysis relative to control. It counts as cell-based.
Serine/threonine-protein kinase Nek8 (Homo sapiens), sequence (Q86SG6 whole entry): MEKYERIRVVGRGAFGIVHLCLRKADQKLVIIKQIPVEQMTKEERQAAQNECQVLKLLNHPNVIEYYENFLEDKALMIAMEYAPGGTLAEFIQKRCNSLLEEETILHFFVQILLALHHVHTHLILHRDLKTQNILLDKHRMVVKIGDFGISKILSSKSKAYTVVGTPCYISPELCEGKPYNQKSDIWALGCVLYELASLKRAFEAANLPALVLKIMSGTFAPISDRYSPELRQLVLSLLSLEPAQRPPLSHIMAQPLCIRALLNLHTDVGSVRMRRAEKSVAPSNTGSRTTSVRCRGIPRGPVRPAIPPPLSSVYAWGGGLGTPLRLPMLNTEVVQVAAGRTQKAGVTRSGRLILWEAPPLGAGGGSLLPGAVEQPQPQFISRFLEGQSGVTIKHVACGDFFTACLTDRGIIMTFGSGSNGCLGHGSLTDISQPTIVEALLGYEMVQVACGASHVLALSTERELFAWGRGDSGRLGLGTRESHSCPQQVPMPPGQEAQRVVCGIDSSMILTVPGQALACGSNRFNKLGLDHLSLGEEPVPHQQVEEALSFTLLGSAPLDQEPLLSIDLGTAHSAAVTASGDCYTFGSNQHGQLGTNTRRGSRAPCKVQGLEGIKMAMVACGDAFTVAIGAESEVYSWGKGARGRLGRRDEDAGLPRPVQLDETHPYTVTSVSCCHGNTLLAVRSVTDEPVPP
Assay [13] addresses T4, Dual specificity mitogen-activated protein kinase kinase 5 (Homo sapiens) (UniProt Q13163).
T4 sequence (whole entry): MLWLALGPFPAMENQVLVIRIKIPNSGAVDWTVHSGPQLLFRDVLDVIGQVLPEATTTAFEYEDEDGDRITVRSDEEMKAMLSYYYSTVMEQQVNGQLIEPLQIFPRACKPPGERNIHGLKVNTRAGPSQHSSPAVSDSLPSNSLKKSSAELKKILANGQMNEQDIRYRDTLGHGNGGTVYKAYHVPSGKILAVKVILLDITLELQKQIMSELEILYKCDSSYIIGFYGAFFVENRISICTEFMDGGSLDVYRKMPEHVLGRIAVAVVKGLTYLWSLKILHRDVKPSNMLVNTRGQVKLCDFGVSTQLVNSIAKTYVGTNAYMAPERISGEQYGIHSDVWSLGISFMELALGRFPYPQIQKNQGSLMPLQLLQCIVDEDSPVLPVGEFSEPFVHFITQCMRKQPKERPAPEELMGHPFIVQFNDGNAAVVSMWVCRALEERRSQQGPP
Nature of the assay: Inhibition of human MEK5 (98 to 448 residues) expressed in mammalian expression system assessed as enzyme activity at 10 uM by KINOMEScan assay relative to control. The arrangement: scale not given: the % may be the effect or the level left. The gist of the method:
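In vitro ATP-site competition binding assay across a panel of 456 kinases, with compound tested at 1 and 10 μM.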

Calls of active or inactive are those of the source. The rule behind the calls is not given here.

Proteasome activator complex subunit 2 (Homo sapiens), sequence (Q9UL46 whole entry, one chain of several): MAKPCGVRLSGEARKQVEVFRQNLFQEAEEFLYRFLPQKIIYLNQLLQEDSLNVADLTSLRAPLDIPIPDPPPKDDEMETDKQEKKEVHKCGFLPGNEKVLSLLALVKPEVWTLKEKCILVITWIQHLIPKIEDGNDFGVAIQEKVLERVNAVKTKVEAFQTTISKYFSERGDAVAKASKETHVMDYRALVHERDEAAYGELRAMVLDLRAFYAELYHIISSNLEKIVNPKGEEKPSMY
Protein disulfide-isomerase A4 (Homo sapiens), sequence (P13667 whole entry): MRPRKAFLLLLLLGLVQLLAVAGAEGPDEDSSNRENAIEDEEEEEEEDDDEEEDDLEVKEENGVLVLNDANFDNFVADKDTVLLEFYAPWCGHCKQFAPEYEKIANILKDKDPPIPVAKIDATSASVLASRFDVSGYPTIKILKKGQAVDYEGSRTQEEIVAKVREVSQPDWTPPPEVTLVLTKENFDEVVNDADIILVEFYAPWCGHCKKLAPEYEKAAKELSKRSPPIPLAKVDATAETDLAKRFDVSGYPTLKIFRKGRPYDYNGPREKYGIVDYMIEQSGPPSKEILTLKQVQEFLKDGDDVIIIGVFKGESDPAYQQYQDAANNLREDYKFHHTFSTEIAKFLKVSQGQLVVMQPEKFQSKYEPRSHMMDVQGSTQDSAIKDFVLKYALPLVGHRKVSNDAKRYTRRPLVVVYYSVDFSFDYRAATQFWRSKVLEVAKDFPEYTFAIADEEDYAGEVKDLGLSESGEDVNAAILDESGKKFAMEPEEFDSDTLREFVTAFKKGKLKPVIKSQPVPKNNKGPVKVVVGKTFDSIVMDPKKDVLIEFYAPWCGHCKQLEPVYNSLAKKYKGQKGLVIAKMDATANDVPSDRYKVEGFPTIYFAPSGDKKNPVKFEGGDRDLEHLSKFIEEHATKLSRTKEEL

Turning to `C=CC(=O)Nc1ccccc1Nc1nc(Nc2ccc(N3CCN(CCOCCOCCOCCNC(=O)CCCC[C@@H]4SC[C@@H]5NC(=O)N[C@@H]54)CC3)cc2)ncc1Cl`, the outcome in [1], in assay [2], in assay [3], in assay [4], in [5] and in assay [6] was Active. The outcome in assay [7], in assay [8], in [9], in assay [10] and in assay [11] was Active.
With `COc1cc(O)c2c(c1)/C=C/C[C@H](O)[C@H](O)C(=O)/C=C\C[C@H](C)OC2=O`, the inhibition (in general, the change of the read-out against control, counted positive when it falls) in assay [12] was -9.5%. In addition, the Activity in [13] amounted to 0.1%.
